The record followed here is ChEMBL document CHEMBL3124927, “New C(4)- and C(1)-derivatives of furo[3,4-c]pyridine-3-ones and related compounds: evidence for site-specific inhibition of the constitutive proteasome and its immunoisoform” (Bioorg Med Chem Lett, 2014).

pIC50: −log10 of the molar value. Calls of active or inactive are those of the source. No cut-off for these calls is given here.

Assay [1] is described as follows: Inhibition of 20s constitutive proteasome beta 2 subunit trypsin-like activity in rabbit erythrocytes using Boc-LRR-AMC as substrate incubated for 15 mins prior to substrate addition measured after 45 mins by fluorescence assay. In kind it is cell-based, Oryctolagus cuniculus. The conditions noted are these: for pIC50: read-out: IC50. In a few lines:
(§1)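 Purified rabbit erythrocyte constitutive 20S fraction, 0.27 nM enzyme, pre-incubated 15 min with or without inhibitor, then Boc-LRR-AMC added. Buffer at pH 7.5. Fluorescence read-out. IC50 is from a plot of percent inhibition against inhibitor concentration, Hill-equation fit.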

The species entered for assay [2] is Oryctolagus cuniculus. Description: Inhibition of 20s constitutive proteasome beta 5 subunit chymotrypsin-like activity in rabbit erythrocytes using Suc-LLVY-AMC as substrate at 100 uM incubated for 15 mins prior to substrate addition measured after 45 mins by fluorescence assay relative to control. In kind it is cell-based. In outline: (§2)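 Purified rabbit erythrocyte constitutive 20S fraction, 0.27 nM enzyme, pre-incubated 15 min with or without inhibitor before substrate addition. Buffer pH 7.5: 20 mM Tris, 1 mM DTT, 10% glycerol, 0.02% (w/v) SDS. Fluorescence read-out. IC50 is from a percent inhibition versus concentration plot, fitted with a Hill-type equation.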

For assay [3], the target named is Cathepsin B (Homo sapiens) (UniProt P07858). Put plainly: Inhibition of human cathepsin B using Z-RR-AMC as substrate by fluorescence assay. In outline:
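Human cathepsin B fraction, Z-RR-AMC substrate, at 37 °C in 352 mM KH2PO4, 48 mM Na2HPO4, 1 mM EDTA, 1 mM DTT, pH 6. Fluorescence read-out. IC50 is from percent inhibition versus inhibitor concentration.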

Assay [4] addresses T1, Calpain-1 catalytic subunit (Homo sapiens) (UniProt P07384).
T1 sequence (whole entry): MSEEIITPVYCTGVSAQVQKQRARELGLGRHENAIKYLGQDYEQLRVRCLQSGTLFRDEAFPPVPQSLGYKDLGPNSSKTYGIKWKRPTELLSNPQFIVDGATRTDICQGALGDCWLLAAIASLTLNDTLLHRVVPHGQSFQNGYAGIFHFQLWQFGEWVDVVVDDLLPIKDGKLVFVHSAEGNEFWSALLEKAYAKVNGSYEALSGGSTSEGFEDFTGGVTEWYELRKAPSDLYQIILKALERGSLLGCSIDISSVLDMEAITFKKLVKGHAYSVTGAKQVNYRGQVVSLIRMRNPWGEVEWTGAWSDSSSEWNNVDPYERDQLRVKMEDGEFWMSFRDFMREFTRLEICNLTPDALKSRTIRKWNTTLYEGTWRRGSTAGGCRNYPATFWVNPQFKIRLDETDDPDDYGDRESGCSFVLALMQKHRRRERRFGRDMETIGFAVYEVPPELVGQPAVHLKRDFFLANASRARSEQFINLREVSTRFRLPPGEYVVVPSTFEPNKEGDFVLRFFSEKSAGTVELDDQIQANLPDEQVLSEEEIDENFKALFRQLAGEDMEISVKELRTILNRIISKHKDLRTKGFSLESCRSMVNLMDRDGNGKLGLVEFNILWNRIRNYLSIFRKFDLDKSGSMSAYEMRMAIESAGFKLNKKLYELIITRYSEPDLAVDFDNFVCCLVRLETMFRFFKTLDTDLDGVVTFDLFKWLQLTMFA
Put plainly: Inhibition of human calpain-1 using Suc-LLVY-AMC as substrate by fluorescence assay. In outline:
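Human calpain I fraction, Suc-LLVY-AMC substrate, at 25 °C in 50 mM Tris, 10 mM DTT with CaCl2, pH 7.2. Fluorescence read-out. IC50 is from percent inhibition versus inhibitor concentration.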

The nature of assay [5]: Inhibition of 20s constitutive proteasome beta 1 subunit caspase-like activity in rabbit erythrocytes using Z-LLE-betaNA as substrate incubated for 15 mins prior to substrate addition measured after 45 mins by fluorescence assay. In kind it is cell-based, Oryctolagus cuniculus. The note with it: for pIC50: read-out: IC50. In a few lines:
as §2

For assay [6], the species on record is Oryctolagus cuniculus. Description: Inhibition of 20s constitutive proteasome beta 2 subunit trypsin-like activity in rabbit erythrocytes using Boc-LRR-AMC as substrate at 100 uM incubated for 15 mins prior to substrate addition measured after 45 mins by fluorescence assay relative to control. In kind it is cell-based. In a few lines:
as §1

Assay [7] is described as follows: Inhibition of 20s constitutive proteasome beta 5 subunit chymotrypsin-like activity in rabbit erythrocytes using Suc-LLVY-AMC as substrate incubated for 15 mins prior to substrate addition measured after 45 mins by fluorescence assay. In kind it is cell-based, Oryctolagus cuniculus. The note with it: for pIC50: read-out: IC50. In a few lines:
as §2

As for `Cc1ccc(OCC(O)CNc2nccc3c2C(=O)OC3(C)C)cc1` (stereo unspecified), the pIC50 in assay [1] was 4.22. In the assay listed under Oryctolagus cuniculus [2], this compound had an inhibition of 36.5%. Further, the inhibition entry in assay [3] and in assay [4] was “inactive” each time. For the same compound, in assay [5], the IC50 entry is reported as “Not Active”.

`O=c1c2c(-c3ccc(Cl)cc3)csc2ncn1CCc1ccc(Cl)cc1` had an inhibition in the assay listed under Oryctolagus cuniculus [6] of 52%. The IC50 result in assay [7] and in assay [5] was “Not Active” throughout.

With `CC1(C)OC(=O)c2c1ccnc2N`, the inhibition in the assay listed under Oryctolagus cuniculus [6] came to 35%. Besides, the IC50 entry in assay [7] is “Not Active”. Further, the inhibition result in assay [3] and in assay [4] was “inactive” throughout. For the same compound, in assay [5], the pIC50 was 5.10.

Consider `O=c1[nH]ccc2c1c(=O)oc1ccccc12`, for which the IC50 result in assay [1], in assay [7] and in assay [5] was “Not Active” each time. For the same compound, the inhibition entry in assay [3] and in assay [4] was “inactive” each time.

`CCOC(=O)C1=C(/C=C/N(C)C)C(C)(C)OC1=O`: the IC50 result in assay [1], in assay [7] and in assay [5] was “Not Active” in each case. Besides, the inhibition entry in assay [3] and in assay [4] was “inactive” each time.

In the assay listed under Oryctolagus cuniculus [6], `C=C1c2c(ncn(CCCn3ccnc3)c2=O)OC1(C)C` returned an inhibition of 56%. Further, in assay [7], the IC50 entry is “Not Active”. In addition, the pIC50 in assay [5] was 4.33.

For the compound `C[C@@]12OC(=O)[C@]1([C@@H](O)[C@@H]1C=CCCC1)NC(=O)[C@@H]2CCCl` [MARIZOMIB], the pIC50 was 7.68 in assay [1], 8.59 in assay [7] and 6.34 in assay [5].

With `Cc1sc2ncn(CCc3ccccc3)c(=O)c2c1C`, the inhibition in the assay filed under Oryctolagus cuniculus [6] was found to be 42%. Moreover, the IC50 entry in assay [7] and in assay [5] was “Not Active” in each case.

Turning to `CC1(C)OC(=O)c2c1ccnc2NCC(O)COc1ccc(Cl)cc1` (stereo unspecified), the pIC50 in assay [1] is 4.32. Also, the inhibition in the assay listed under Oryctolagus cuniculus [2] amounted to 63%. Further, the inhibition result in assay [3] and in assay [4] was “inactive” throughout. Also, in assay [5], the IC50 entry was “Not Active”.

On to `CC1(C)OC(=O)c2c1ccnc2NCC(O)COc1ccc(F)cc1` (stereo unspecified), for which the IC50 entry in assay [1] and in assay [5] was “Not Active” in each case. Moreover, the inhibition in the assay listed under Oryctolagus cuniculus [2] was 29%. Further, the inhibition result in assay [3] and in assay [4] was “inactive” each time.

In the case of `Nc1nccc2c1C(=O)OC21CCCCC1`, the IC50 result in assay [1] and in assay [7] was “Not Active” in each case. Moreover, the inhibition result in assay [3] and in assay [4] was “inactive” throughout. The pIC50 in assay [5] was 5.08.

Compound `O=c1c2c(-c3ccc(Cl)cc3)csc2ncn1CCc1ccccc1` had an inhibition in the assay filed under Oryctolagus cuniculus [6] of 48%. The IC50 result in assay [7] and in assay [5] was “Not Active” in each case.

On to `CC(N)C1=C(c2ccccc2)C(C)(C)OC1=O` (stereo unspecified), for which the IC50 entry in assay [1], in assay [7] and in assay [5] was “Not Active” each time. For the same compound, the inhibition entry in assay [3] and in assay [4] was “inactive” in each case.

For the compound `Cc1cc(=O)oc2cc[nH]c(=O)c12`, the pIC50 in assay [1] was 5.06; in assay [7] it was 4.53. In addition, the inhibition result in assay [3] and in assay [4] was “inactive” throughout. Moreover, the IC50 entry in assay [5] is “Not Active”.

In the assay listed under Oryctolagus cuniculus [6], `Cc1sc2ncn(CCCN3CCOCC3)c(=O)c2c1C` gave an inhibition of 53%. Further, the IC50 result in assay [7] and in assay [5] was “Not Active” each time.

Consider `C=C1c2c(ncn(CCO)c2=O)OC1(C)C`, for which the IC50 result in assay [1], in assay [7] and in assay [5] was “Not Active” in each case.

For the compound `Cc1nccc2c1C(=O)OC2(C)C`, the pIC50 in assay [1] is 4.06. The IC50 result in assay [7] and in assay [5] was “Not Active” in each case. Besides, the inhibition entry in assay [3] and in assay [4] was “inactive” in each case.

On to `CC1(C)OC(=O)C(C(N)=O)=C1/C=C/c1ccccc1`, for which the IC50 entry in assay [1], in assay [7] and in assay [5] was “Not Active” each time. For the same compound, the inhibition result in assay [3] and in assay [4] was “inactive” throughout.

As for `Cc1ccc(CCn2cnc3sc(C)c(C)c3c2=O)cc1`, the IC50 entry in assay [1], in assay [7] and in assay [5] was “Not Active” each time.

With `C=C1c2c(ncn(CCCN3CCOCC3)c2=O)OC1(C)C`, the inhibition in the assay filed under Oryctolagus cuniculus [6] turned out to be 48%. The IC50 result in assay [7] and in assay [5] was “Not Active” throughout.

With `C=C1c2c(ncn(C)c2=O)OC12CCCCC2`, the IC50 entry in assay [1] and in assay [5] was “Not Active” throughout. For the same compound, the inhibition in the assay filed under Oryctolagus cuniculus [2] was found to be 30%.

Consider `Cc1sc2ncn(CCc3ccc(Cl)cc3)c(=O)c2c1C`, for which the pIC50 in assay [1] was 4.25. Moreover, the IC50 entry in assay [7] and in assay [5] was “Not Active” in each case.

With `CC1(C)OC(=O)C(C(N)=S)=C1c1ccccc1`, the IC50 result in assay [1], in assay [7] and in assay [5] was “Not Active” in each case. The inhibition result in assay [3] and in assay [4] was “inactive” in each case.

As for `CC1(C)OC(=O)c2c1ccnc2NCC(O)COc1ccccc1` (stereo unspecified), the IC50 entry in assay [1] and in assay [7] was “Not Active” each time. Besides, the inhibition result in assay [3] and in assay [4] was “inactive” in each case. For the same compound, the pIC50 in assay [5] is 4.32.

For the compound `CC1(C)OC(=O)c2c1ccnc2O`, the IC50 result in assay [1] and in assay [7] was “Not Active” each time. The inhibition result in assay [3] and in assay [4] was “inactive” each time. Besides, the pIC50 in assay [5] was 4.78.

`C=C1c2c(ncn(-c3ccc(Br)cc3)c2=O)OC1(C)C` came in with an inhibition in the assay listed under Oryctolagus cuniculus [6] of 29%. Also, the IC50 result in assay [7] and in assay [5] was “Not Active” in each case.

Consider `C=C1c2c(nc[nH]c2=O)OC1(C)c1ccccc1` (stereo unspecified), for which the IC50 result in assay [1], in assay [7] and in assay [5] was “Not Active” in each case.

Regarding `C=C1c2c(nc[nH]c2=O)OC1(C)C`, the pIC50 in assay [1] was 4.23. Moreover, the IC50 entry in assay [7] and in assay [5] was “Not Active” each time.

For the compound `C=C1c2c(ncn(CC(O)CN3CCOCC3)c2=O)OC1(C)C` (stereo unspecified), the IC50 entry in assay [1] and in assay [5] was “Not Active” in each case. The inhibition in the assay filed under Oryctolagus cuniculus [2] came out at 33%.

As for `C=C1c2c(ncn(CC(O)COc3ccccc3)c2=O)OC1(C)C` (stereo unspecified), the IC50 result in assay [1], in assay [7] and in assay [5] was “Not Active” in each case.

In the case of `O=C1OC2(CCCCC2)c2ccnc(O)c21`, the IC50 entry in assay [1] and in assay [7] was “Not Active” throughout. The inhibition entry in assay [3] and in assay [4] was “inactive” in each case. Besides, the negative logarithm of the IC50 (pIC50) in assay [5] was 4.56.

`CC12CCCC=C1c1c(nc[nH]c1=O)O2` (stereo unspecified): the IC50 entry in assay [1], in assay [7] and in assay [5] was “Not Active” each time.

On to `Cc1nccc2c1C(=O)OC21CCCCC1`, for which the IC50 entry in assay [1] and in assay [7] was “Not Active” throughout. In addition, the inhibition result in assay [3] and in assay [4] was “inactive” in each case. In addition, the pIC50 in assay [5] is 4.79.

In general, pIC50 refers to the IC50 on a negative log10 scale, so that one unit is a factor of ten. What is called inhibition is the drop in the measured response relative to a control, in per cent.
